Laboratory results published in the array DNA melting data of Ke et al. (doi:10.1101/2024.01.08.574731).

Columns and labels:
[1] = folding enthalpy; higher = less favourable; fluorescence melt of hairpins on a sequencing array, two-state fit; conditions: sodium 0.088 M
In short: (§1)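 Bootstrapped two-state fits yielded melting temperature and folding enthalpy for library hairpins. Cy3 fluorescence, with annealed Cy3 and quencher oligos, was imaged on a sequenced MiSeq flow cell in 50 mM Na-HEPES pH 8.0, 25 mM NaCl in 2.5 °C steps up to 60 °C, and normalised to pre-quench Cy3 and to control constructs. Four replicates were combined by inverse variance, and fitted temperatures were raised by 9.35 °C to match UV melts.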

[2] = melting temperature; fluorescence melt of hairpins on a sequencing array, two-state fit, raised by 9.35 °C to match UV melts; conditions: sodium 0.088 M
In short: as §1

Sequence	folding enthalpy [1] [kcal/mol]	Tm [2] [°C]
GGTTATGAAAATAACC ((((((....))))))	-31.8	50.9
GGTTATGGAAACATAGCC ((.((((....)))).))	-31.1	43.8
GGTTCAACGAAAGTTACC (((..(((....))))))	-14.4	27.8
GGTTCCGAAAGGACCACC ((((((....)))..)))	-14	44.3
GGTTCCGAAAGGAGACC ((((((....))).)))	-23.8	47.6
GGTTCCGCGAAAGCGACC (((..(((....))))))	-8.82	28.4
GGTTCCGGAAACAGAACC (((((.(....).)))))	-35.7	41.1
GGTTCGACGAAAGTCACC (((..(((....))))))	-11.9	24.9
GGTTCGGCGAAAGCCACC (((..(((....))))))	-9.35	28.7
GGTTCTACGAAAGTAACC (((..(((....))))))	-19.6	28.2
GGTTCTCGAAAGAGGACC (((.(((....))).)))	-42.8	57.2
GGTTCTGAAAAGAACC ((((((....))))))	-33.3	59.2
GGTTCTGGAAACAGAGTC (..((((....))))..)	-11.8	28.1
GGTTGAGCGAAAGCTACC (((..(((....))))))	-13.1	42.4
GGTTGAGGAAACTCGATC (.(.(((....))).).)	-16.8	29.8
GGTTGATCGAAAGATACC (((..(((....))))))	-8.74	25.5
GGTTGCCGAAAGGCCACC (((.(((....))).)))	-26.6	52.6
GGTTGCGAAAGCAGCACC ((((((....)))..)))	-12.4	41
GGTTGCGAAAGCATACC ((((((....))).)))	-28.7	51.8
GGTTGCGAAAGCATGACC ((((((....)))..)))	-15.7	40.2
GGTTGCGGAAACGCAGTC (..((((....))))..)	-12.8	36.1
GGTTGGCGAAAGCCACC (((.(((....))))))	-16.5	57.7
GGTTGGGGAAACCCGATC (.(.(((....))).).)	-21.6	34.4

Sequence	folding enthalpy [1] [kcal/mol]	Tm [2] [°C]
GGTTGGGGAAACCTAGCC ((.(.((....)).).))	-19.1	38
GGTTGGGGAAACTCAACC (((((.(....).)))))	-38.4	51.1
GGTTGGTCGAAAGACACC (((..(((....))))))	-17.3	37
GGTTGTCCGAAAGGAACC (((..(((....))))))	-14.5	31.2
GGTTGTGGAAACACAGCC ((.((((....)))).))	-42.4	52.1
GGTTGTGGAAACGTAACC ((((..(....)..))))	-24.3	35.7
GGTTTACGAAAGTATACC (((.(((....))).)))	-39.3	45.5
GGTTTAGGAAACTGAACC ((((.((....)).))))	-31.8	43.2
GGTTTCCCGAAAGGGACC (((..(((....))))))	-12.3	33.8
GGTTTCGAAAGAAAAACC ((((((....)))..)))	-23.4	33.6
GGTTTCGAAAGAAACC ((((((....))))))	-40.8	64.2
GGTTTCGAAAGAAGTACC ((((((....)))..)))	-12.7	29.8
GGTTTCGGAAACGGAACC ((((.((....)).))))	-45	52.6
GGTTTGCGAAAGCACACC (((.(((....))).)))	-28.2	51.7
GGTTTGGGAAACCAAACC (((((((....)))))))	-40.3	64.6
GGTTTGGGAAACCAGACC (((.(((....))).)))	-33.1	47.8
GGTTTGGGAAACTAGACC (((.(.(....).).)))	-18.1	30.7
GTAAAAGAAATTTTAC ((((((....))))))	-13	30.8
GTAAAAGCGAAAGCTTAC (((..(((....))))))	-11.6	35.9
GTAAACCGAAAGGTTAC (((.(((....))))))	-15.7	43.2
GTAAACGAAAGTTACTAC ((((((....)))..)))	-17.6	34.8
GTAAACGAAAGTTTTAC ((((((....))).)))	-18.5	36.5
GTAAACTCGAAAGAGTAC (((..(((....))))))	-11.9	31

Sequence	folding enthalpy [1] [kcal/mol]	Tm [2] [°C]
GTAAAGCCGAAAGGCTAC (((..(((....))))))	-8.48	35.5
GTAAAGCGAAAGCTATAC (((.(((....))).)))	-15.6	41.3
GTAAATACGAAAGTATAC (((..(((....))))))	-9.48	25
GTAAATCCGAAAGGATAC (((..(((....))))))	-11	33.8
GTAACACGAAAGTGATAC (((.(((....))).)))	-25.5	46.8
GTAACCCCGAAAGGGTAC (((..(((....))))))	-13.6	35
GTAACCCGAAAGGGCTAC (((.(((....))).)))	-20	45.6
GTAACCCGAAAGGGTAC (((.(((....))))))	-12.5	50.1
GTAACCGAAAGGTCTTAC ((((((....)))..)))	-11.6	30.6
GTAACCGAAAGGTTAC ((((((....))))))	-29	67.1
GTAACCGCGAAAGCGTAC (((..(((....))))))	-8.01	28.4
GTAACCGGAAACAGTTAC (((((.(....).)))))	-21.2	32.9
GTAACCGGAAACGGCTAC (((.(((....))).)))	-25.9	42.9
GTAACCGGAAACGGTCAC ((.((((....)))).))	-17.2	39.7
GTAACCGGAAACGGTTAC (((((((....)))))))	-38.8	65.8
GTAACGCGAAAGCGGTAC (((.(((....))).)))	-27.1	65.3
GTAACGGGAAACCGTCAC ((.((((....)))).))	-16.4	35.7
GTAACGGGAAACCGTTAC (((((((....)))))))	-49.6	60.5
GTAACTCGAAAGAGTAC (((.(((....))))))	-15	42.4
GTAACTGAAAAGTTAC ((((((....))))))	-31.4	50.9
GTAAGACGAAAGTCGTAC (((.(((....))).)))	-17.8	50.4
GTAAGACGAAAGTCTAC (((.(((....))))))	-14.6	41.7
GTAAGAGGAAACTCTTGC (.(((((....))))).)	-25	38.7

Sequence	folding enthalpy [1] [kcal/mol]	Tm [2] [°C]
GTAAGCGAAAGCTTGTAC ((((((....)))..)))	-11.7	32.3
GTAAGCGGAAACACTTAC (((((.(....).)))))	-29.8	35.6
GTAAGCGGAAACGTTTGC (.((.((....)).)).)	-14.9	31.9
GTAAGGCCGAAAGGCTAC (((..(((....))))))	-9.55	33.8
GTAAGGCGAAAGCCGTAC (((.(((....))).)))	-14.2	53
GTAAGGGAAACCTTAC ((((((....))))))	-26.2	48
GTAAGGGGAAACCCCTAC (((.(((....))).)))	-16.9	39
GTAAGGGGAAACCCTTGC (.(((((....))))).)	-23.3	46.2
GTAAGTCCGAAAGGATAC (((..(((....))))))	-10.1	25.9
GTAAGTCGAAAGACCTAC (((.(((....))).)))	-17	35.7
GTAAGTGGAAACACTTAC (((((((....)))))))	-45.2	55.4
GTAATAACGAAAGTTTAC (((..(((....))))))	-10.5	26.8
GTAATACCGAAAGGTTAC (((..(((....))))))	-14.6	31.5
GTAATCCGAAAGGAATAC (((.(((....))).)))	-26.2	40.6
GTAATCGAAAGATTATAC ((((((....)))..)))	-15.6	33.4
GTAATCGGAAACGACTAC (((.(((....))).)))	-19.5	34.3
GTAATGCGAAAGCAATAC (((.(((....))).)))	-20	44.6
GTAATGCGAAAGCACTAC (((.(((....))).)))	-19.9	39.4
GTAATGGGAAACCATTGC (.(((((....))))).)	-26.4	43.3
GTAATGGGAAACCGTTAC ((((.((....)).))))	-34.3	44.1
GTAATGTCGAAAGACTAC (((..(((....))))))	-11.7	28.8
GTAATTGGAAACAATTAC (((((((....)))))))	-45.9	50.4
